Values joined by “and” are separate entries in the source; they are usually repeats but may differ in a detail not shown here. Identical values can stand only once.
System: U2OS
Assay: Multiplex assay against U2OS
Format: toxicity, cell-based
Conditions: human, number of replicates 2
Procedure, shortened: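 Values for tubulin, mitochondrial-mass and membrane-permeability phenotypes are per cents of cells with healthy nuclei. These cells were identified by CellPathfinder machine-learning gating of live cells that had been stained at seeding with Hoechst33342, BioTracker Green Microtubule Cytoskeleton Dye, MitoTracker Red and Annexin V Alexa Fluor 680 and imaged on a CQ1 microscope at 37°C and 5% CO2 after compound addition. The gating first set Hoechst high-intensity objects apart from normal cells, then split normal cells into healthy, pyknosed or fragmented nuclei, and pyknosed cells into mitotic or apoptotic.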

[1] = 12 h, 1 µM, compound concentration 1 uM
[2] = 12 h, 10 µM, compound concentration 10 uM
[3] = 24 h, 1 µM, compound concentration 1 uM
[4] = 24 h, 10 µM, compound concentration 10 uM
[5] = 48 h, 1 µM, compound concentration 1 uM
[6] = 48 h, 10 µM, compound concentration 10 uM

## CCn1ccc(Nc2ncc3c(n2)-c2c(nn(C)c2-c2ccc(-c4cnn(C)c4)cc2Cl)CC3)n1
[1]
  Population Apoptotic (%): 62% and 57%
  Population Fragmented Nuclei (%): 5% and 15%
  Population Healthy Nuclei (%): 83% and 63%
  Population Hoechst High Intensity Objects (%): 0%
  Population Mitochondria Different-Phenotype (%): 1% and 9%
  Population Mitotic Cells (%): 37% and 42%
  Population Normal (%): 100%
  Population Pyknosed Nuclei (%): 11% and 21%
  Population Tubulin-Different-Phenotype (%): 78% and 47%
[2]
  Population Apoptotic (%): 62% and 66%
  Population Fragmented Nuclei (%): 3% and 4%
  Population Healthy Nuclei (%): 71% and 83%
  Population Hoechst High Intensity Objects (%): 0%
  Population Membrane Permeable-Phenotype (%): 13% and 4%
  Population Mitochondria Different-Phenotype (%): 8% and 4%
  Population Mitotic Cells (%): 37% and 33%
  Population Normal (%): 100%
  Population Pyknosed Nuclei (%): 25% and 11%
  Population Tubulin-Different-Phenotype (%): 39% and 29%
[3]
  Population Apoptotic (%): 70% and 62%
  Population Healthy Nuclei (%): 85% and 64%
  Population Hoechst High Intensity Objects (%): 0%
  Population Mitochondria Different-Phenotype (%): 1% and 6%
  Population Mitotic Cells (%): 29% and 37%
  Population Normal (%): 99% and 100%
  Population Pyknosed Nuclei (%): 9% and 17%
  Population Tubulin-Different-Phenotype (%): 76% and 37%
[4]
  Population Apoptotic (%): 83% and 63%
  Population Fragmented Nuclei (%): 8% and 5%
  Population Healthy Nuclei (%): 75% and 82%
  Population Hoechst High Intensity Objects (%): 0%
  Population Membrane Permeable-Phenotype (%): 7% and 2%
  Population Mitochondria Different-Phenotype (%): 18% and 6%
  Population Mitotic Cells (%): 16% and 36%
  Population Normal (%): 100%
  Population Pyknosed Nuclei (%): 16% and 11%
  Population Tubulin-Different-Phenotype (%): 44% and 29%
[5]
  Population Apoptotic (%): 63% and 100%
  Population Healthy Nuclei (%): 89% and 77%
  Population Hoechst High Intensity Objects (%): 0%
  Population Membrane Permeable-Phenotype (%): 1% and 8%
  Population Mitochondria Different-Phenotype (%): 0% and 4%
  Population Normal (%): 100%
  Population Pyknosed Nuclei (%): 7% and 9%
  Population Tubulin-Different-Phenotype (%): 81% and 40%
[6]
  Population Apoptotic (%): 68% and 75%
  Population Fragmented Nuclei (%): 8% and 3%
  Population Healthy Nuclei (%): 55% and 80%
  Population Hoechst High Intensity Objects (%): 0%
  Population Membrane Permeable-Phenotype (%): 4% and 3%
  Population Mitochondria Different-Phenotype (%): 12% and 4%
  Population Mitotic Cells (%): 31% and 25%
  Population Normal (%): 100% and 99%
  Population Pyknosed Nuclei (%): 35% and 16%
  Population Tubulin-Different-Phenotype (%): 44% and 35%

## CCNc1ccc(-c2nn(-c3ccccc3C)c3c2C(C)Cc2nc(NC(=O)OC)sc2-3)cn1.O=C(O)C(F)(F)F (stereo unspecified)
[1]
  Population Apoptotic (%): 72% and 80%
  Population Fragmented Nuclei (%): 14% and 11%
  Population Healthy Nuclei (%): 71% and 73%
  Population Hoechst High Intensity Objects (%): 0% and 1%
  Population Membrane Permeable-Phenotype (%): 5% and 2%
  Population Mitochondria Different-Phenotype (%): 5% and 4%
  Population Mitotic Cells (%): 27% and 20%
  Population Normal (%): 100% and 98%
  Population Pyknosed Nuclei (%): 14%
  Population Tubulin-Different-Phenotype (%): 55% and 24%
  Total Cell Count: 200 and 68
[2]
  Population Apoptotic (%): 83% and 88%
  Population Fragmented Nuclei (%): 32% and 18%
  Population Healthy Nuclei (%): 25% and 55%
  Population Hoechst High Intensity Objects (%): 0%
  Population Membrane Permeable-Phenotype (%): 28% and 25%
  Population Mitotic Cells (%): 16% and 11%
  Population Normal (%): 100% and 99%
  Population Pyknosed Nuclei (%): 42% and 25%
  Population Tubulin-Different-Phenotype (%): 57% and 88%
[3]
  Population Apoptotic (%): 84% and 75%
  Population Fragmented Nuclei (%): 14% and 6%
  Population Healthy Nuclei (%): 63% and 74%
  Population Hoechst High Intensity Objects (%): 0%
  Population Membrane Permeable-Phenotype (%): 2% and 8%
  Population Mitochondria Different-Phenotype (%): 9% and 2%
  Population Mitotic Cells (%): 15% and 25%
  Population Normal (%): 100%
  Population Pyknosed Nuclei (%): 21% and 19%
  Population Tubulin-Different-Phenotype (%): 58% and 34%
  Total Cell Count: 176 and 63
[4]
  Population Apoptotic (%): 72% and 89%
  Population Healthy Nuclei (%): 18% and 39%
  Population Hoechst High Intensity Objects (%): 0%
  Population Membrane Permeable-Phenotype (%): 14% and 32%
  Population Mitochondria Different-Phenotype (%): 28% and 63%
  Population Mitotic Cells (%): 27% and 10%
  Population Normal (%): 100% and 99%
  Population Pyknosed Nuclei (%): 29% and 45%
  Population Tubulin-Different-Phenotype (%): 42% and 83%
[5]
  Population Apoptotic (%): 72% and 80%
  Population Fragmented Nuclei (%): 9% and 7%
  Population Healthy Nuclei (%): 52% and 57%
  Population Hoechst High Intensity Objects (%): 0% and 1%
  Population Membrane Permeable-Phenotype (%): 6% and 7%
  Population Mitochondria Different-Phenotype (%): 9% and 2%
  Population Mitotic Cells (%): 27% and 20%
  Population Normal (%): 99% and 98%
  Population Pyknosed Nuclei (%): 37% and 35%
  Population Tubulin-Different-Phenotype (%): 69% and 25%
  Total Cell Count: 157 and 71
[6]
  Population Apoptotic (%): 90% and 93%
  Population Healthy Nuclei (%): 10% and 28%
  Population Hoechst High Intensity Objects (%): 0%
  Population Membrane Permeable-Phenotype (%): 66% and 43%
  Population Mitotic Cells (%): 10% and 6%
  Population Normal (%): 100% and 99%
  Population Pyknosed Nuclei (%): 33% and 61%
  Population Tubulin-Different-Phenotype (%): 100% and 84%

## COc1ncc(-c2cc(-c3ncc(CN4C[C@@H](C)O[C@@H](C)C4)o3)c3cn[nH]c3c2)cc1NS(C)(=O)=O
[1]
  Population Apoptotic (%): 66% and 57%
  Population Fragmented Nuclei (%): 3% and 13%
  Population Healthy Nuclei (%): 85% and 69%
  Population Hoechst High Intensity Objects (%): 0%
  Population Membrane Permeable-Phenotype (%): 1% and 0%
  Population Mitochondria Different-Phenotype (%): 0%
  Population Mitotic Cells (%): 33% and 42%
  Population Normal (%): 99% and 100%
  Population Pyknosed Nuclei (%): 11% and 16%
  Population Tubulin-Different-Phenotype (%): 84% and 43%
[2]
  Population Apoptotic (%): 50% and 64%
  Population Healthy Nuclei (%): 68% and 77%
  Population Hoechst High Intensity Objects (%): 0%
  Population Membrane Permeable-Phenotype (%): 12% and 10%
  Population Mitochondria Different-Phenotype (%): 0% and 5%
  Population Mitotic Cells (%): 50% and 35%
  Population Normal (%): 100% and 99%
  Population Pyknosed Nuclei (%): 10% and 18%
  Population Tubulin-Different-Phenotype (%): 48% and 45%
[3]
  Population Apoptotic (%): 65% and 87%
  Population Fragmented Nuclei (%): 1% and 9%
  Population Healthy Nuclei (%): 87% and 75%
  Population Hoechst High Intensity Objects (%): 0%
  Population Membrane Permeable-Phenotype (%): 1% and 0%
  Population Mitochondria Different-Phenotype (%): 0%
  Population Mitotic Cells (%): 34% and 12%
  Population Normal (%): 99% and 100%
  Population Pyknosed Nuclei (%): 10% and 15%
  Population Tubulin-Different-Phenotype (%): 82% and 47%
[4]
  Population Apoptotic (%): 64% and 74%
  Population Healthy Nuclei (%): 49% and 69%
  Population Hoechst High Intensity Objects (%): 0%
  Population Membrane Permeable-Phenotype (%): 0% and 8%
  Population Mitochondria Different-Phenotype (%): 7% and 9%
  Population Mitotic Cells (%): 35% and 25%
  Population Normal (%): 100%
  Population Pyknosed Nuclei (%): 26% and 23%
  Population Tubulin-Different-Phenotype (%): 76% and 49%
[5]
  Population Apoptotic (%): 65% and 69%
  Population Fragmented Nuclei (%): 2% and 7%
  Population Healthy Nuclei (%): 87% and 72%
  Population Hoechst High Intensity Objects (%): 0%
  Population Membrane Permeable-Phenotype (%): 1% and 0%
  Population Mitochondria Different-Phenotype (%): 0%
  Population Mitotic Cells (%): 34% and 30%
  Population Normal (%): 99% and 100%
  Population Pyknosed Nuclei (%): 10% and 19%
  Population Tubulin-Different-Phenotype (%): 81% and 43%
[6]
  Population Apoptotic (%): 76% and 81%
  Population Healthy Nuclei (%): 55% and 62%
  Population Hoechst High Intensity Objects (%): 0%
  Population Membrane Permeable-Phenotype (%): 7% and 8%
  Population Mitochondria Different-Phenotype (%): 10% and 12%
  Population Mitotic Cells (%): 23% and 18%
  Population Normal (%): 100%
  Population Pyknosed Nuclei (%): 25% and 30%
  Population Tubulin-Different-Phenotype (%): 63% and 50%

— ChEMBL document CHEMBL5303300, “EUbOPEN Chemogenomics Library - Multiplex” (2023)
